Experimental data taken from ChEMBL document CHEMBL1133678, “Synthesis of new indeno[1,2-c]isoquinolines: cytotoxic non-camptothecin topoisomerase I inhibitors” (2000).

Key:
Format in all cases: functional
[1] = system: SF-539; test: Antiproliferative activity was determined for 50% growth inhibition against human CNS SF-539 cell line
In short: (§1)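 Human cancer cell lines from the roughly 55-line panel. GI50 is the concentration giving 50% growth inhibition. The test range was 10^-4 to 10^-8 M. Values outside the range were set to the minimum (10^-8 M) or the maximum (10^-4 M).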

[2] = system: DU-145; test: Antiproliferative activity was determined for 50% growth inhibition against human Prostate DU-145 cell line; in short: as §1
[3] = system: HOP-62; test: Antiproliferative activity was determined for 50% growth inhibition against human lung HOP-62 cell line; in short: as §1
[4] = system: HCT-116; test: Antiproliferative activity was determined for 50% growth inhibition against human colon HCT116 cell line; in short: as §1
[5] = system: MDA-MB-435; test: Antiproliferative activity was determined for 50% growth inhibition against human breast MDA-MB-435 cell line; in short: as §1
[6] = system: OVCAR-3; test: Antiproliferative activity was determined for 50% growth inhibition against human ovarian OVCAR-3 cell line; in short: as §1
[7] = system: SN12C; test: Antiproliferative activity was determined for 50% growth inhibition against human renal SN12C cell line; in short: as §1
[8] = system: UACC-62; test: Antiproliferative activity was determined for 50% growth inhibition against human melanoma UACC-62 cell line; in short: as §1
[9] = system: Panel (Carcinoma cell lines); test: Mean graph midpoint for growth inhibition of all human cancer cell lines; set-up: unit: µM
In short: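 Mean graph midpoint across all cell lines successfully tested in the roughly 55-line human cancer panel. Each line's GI50 is the 50% growth-inhibition concentration, tested over 10^-4 to 10^-8 M. Out-of-range values were set to 10^-8 M or 10^-4 M before averaging.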

SMILES | GI50 ([1]; Homo sapiens, SF-539) | GI50 ([2]; Homo sapiens, DU-145) | GI50 ([3]; Homo sapiens, HOP-62) | GI50 ([4]; Homo sapiens, HCT-116) | GI50 ([5]; Homo sapiens, MDA-MB-435) | GI50 ([6]; Homo sapiens, OVCAR-3) | GI50 ([7]; Homo sapiens, SN12C) | GI50 ([8]; Homo sapiens, UACC-62) | MGM [9] | GI50 [1] | GI50 [2] | GI50 [3] | GI50 [4] | GI50 [5] | GI50 [6] | GI50 [7] | GI50 [8]
CCn1c2c(c3cc(OC)c(OC)cc3c1=O)Cc1cc3c(cc1-2)OCO3 | > 100 µM | > 100 µM | > 100 µM | > 100 µM | > 100 µM | > 100 µM | > 100 µM | > 100 µM | 85.1 | – | – | – | – | – | – | – | –
COc1cc2c3c(n(CCCBr)c(=O)c2cc1OC)-c1cc2c(cc1C3=O)OCO2 | 4.33 µM | 3.2 µM | 6.22 µM | 12 µM | 16.6 µM | 62.1 µM | 5.83 µM | 5.02 µM | 13.7 | – | – | – | – | – | – | – | –
COc1cc2c(cc1OC)-c1c(c3cc(OC)c(OC)cc3c(=O)n1CCCNCCCO)C2=O.Cl | – | – | – | – | – | – | – | – | 1.14 | 0.42 µM | 0.23 µM | 0.32 µM | 0.71 µM | 2.42 µM | 3.8 µM | 0.23 µM | 1.87 µM
COc1cc2c3c(n(CCCN)c(=O)c2cc1OC)-c1ccc2ccccc2c1C3=O.Cl | 1.53 µM | 1.64 µM | 1.89 µM | 1.73 µM | 2.14 µM | 3.73 µM | 6.54 µM | 17.5 µM | 3.72 | – | – | – | – | – | – | – | –
O=C1c2ccccc2-c2c1c1ccccc1c(=O)n2CCCBr | 4.61 µM | 13 µM | 4.59 µM | 4.47 µM | 21.5 µM | 23.5 µM | 7 µM | 10.1 µM | 13.3 | – | – | – | – | – | – | – | –
COc1cc2c3c(n(CCCN=[N+]=[N-])c(=O)c2cc1OC)-c1cc2c(cc1C3=O)OCO2 | 3 µM | 3.19 µM | 3.58 µM | 7.4 µM | > 100 µM | 76.2 µM | 4.53 µM | – | 11.8 | – | – | – | – | – | – | – | –
CC[C@@]1(O)C(=O)OCc2c1cc1n(c2=O)Cc2cc3ccccc3nc2-1 [CAMPTOTHECIN] | 0.01 µM | 0.01 µM | 0.01 µM | 0.03 µM | 0.04 µM | – | 0.02 µM | 0.01 µM | – | – | – | – | – | – | – | – | –
COc1cc2c(cc1OC)-c1c(c3ccccc3c(=O)n1CCCCl)C2=O | > 100 µM | > 100 µM | > 100 µM | > 100 µM | > 100 µM | > 100 µM | > 100 µM | > 100 µM | 76.1 | – | – | – | – | – | – | – | –
COc1cc2c(cc1OC)-c1c(c3cc(OC)c(OC)cc3c(=O)n1CCCNCCO)C2=O | – | – | – | 0.31 µM | 1.25 µM | – | – | 0.38 µM | 0.51 | 0.01 µM | 0.02 µM | 0.05 µM | – | – | 11.2 µM | 0.05 µM | –
COc1cc2c(cc1OC)-c1c(c3ccccc3c(=O)n1CCCNCCO)C2=O.Cl | 0.45 µM | 0.44 µM | 0.62 µM | 0.34 µM | 0.97 µM | 3.64 µM | 2.07 µM | 0.63 µM | 0.95 | – | – | – | – | – | – | – | –
O=C1c2cc3c(cc2-c2c1c1ccccc1c(=O)n2CCCNCCCO)OCO3 | 16.2 µM | 16.7 µM | 7.17 µM | 12.5 µM | 19.9 µM | 15 µM | 14.2 µM | > 100 µM | 15.5 | – | – | – | – | – | – | – | –
COc1cc2c3c(n(C)c(=O)c2cc1OC)-c1cc2c(cc1C3=O)OCO2 | 41 µM | 37 µM | 1.3 µM | 35 µM | 96 µM | – | 68 µM | 4.2 µM | 20 | – | – | – | – | – | – | – | –
COc1cc2c3c(n(CCCNCCO)c(=O)c2cc1OC)-c1cc2c(cc1C3=O)OCO2 [LMP-744] | – | 0.02 µM | – | – | – | – | – | – | 0.21 | 0.09 µM | – | – | – | 0.68 µM | 1.5 µM | – | –
COc1cc2c(cc1OC)-c1c(c3ccccc3c(=O)n1CCCN)C2=O.Cl | 2.93 µM | 0.89 µM | 0.19 µM | 0.35 µM | 1.05 µM | 0.85 µM | 0.43 µM | 1.27 µM | 0.62 | – | – | – | – | – | – | – | –
O=C1c2cc3c(cc2-c2c1c1ccccc1c(=O)n2CCCCl)OCO3 | > 100 µM | 12.7 µM | 13.1 µM | 74 µM | > 100 µM | 66.3 µM | > 100 µM | 53.8 µM | 35.1 | – | – | – | – | – | – | – | –
